Laboratory results taken from publication PMC12502093 (RSC Advances, 2025).
In brackets after ≈: the same amount, converted by molar mass.

Tests used:
C. albicans ATCC 10231 [1] = assay: Agar well diffusion test; assay type: cell-based; conditions: AWDT; for Zone of inhibition, inhibition scale: C. albicans ATCC 10231; for Zone of inhibition: C. albicans ATCC 10231, average of triplicate
S. aureus ATCC 25923 = assay: Agar well diffusion test; assay type: cell-based; conditions: AWDT; for Zone of inhibition, inhibition scale: S. aureus ATCC 25923; for Zone of inhibition: S. aureus ATCC 25923, average of triplicate
Method in brief: (§1)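 Agar well diffusion. Test compounds were placed in wells on agar inoculated with the reference strain or isolate. After incubation, inhibition zone diameters were measured in mm with a caliper. Runs were in triplicate and the zone averaged. Scale: 0 = no inhibition; 0–6 mm (−); 7–11 mm (+); 12–14 mm (++); 15–17 mm (+++).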

A. flavus isolate = assay: Agar well diffusion test; assay type: cell-based; conditions: AWDT; for Zone of inhibition: average of triplicate
Method in brief: as §1

E. coli O157 ATCC 700728 [2] = assay: Agar well diffusion test; assay type: cell-based; conditions: AWDT; for Zone of inhibition: E. coli O157 ATCC 700728, average of triplicate; for Zone of inhibition, inhibition scale: E. coli O157 ATCC 700728
Method in brief: as §1

c-MYC = assay: qRT-PCR gene expression in MCF7 cells: c-MYC; assay type: cell-based, human; conditions: compound at IC50, 48 h, relative to β-Actin, vs control
Method in brief: (§2)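 MCF7 cells (3 × 10^4 per well) were treated 48 h with test compound. Total RNA was column-extracted and reverse-transcribed to first-strand cDNA. SYBR Green qPCR ran 95 °C 10 min, then 40 cycles of 95 °C 15 s, 60 °C 30 s, 72 °C 30 s. Expression was normalised to β-Actin by 2−ΔΔCT relative to untreated control. Data are mean ± SEM; Student's t-test, P < 0.05.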

E. coli O157 ATCC 700728 [3] = assay: Minimum inhibitory concentration, E. coli; assay type: cell-based; conditions: Escherichia coli, ATCC700728, read-out: MIC (mg mL^−1)
Method in brief: (§3)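 MIC was determined by a previously reported method for compounds selected from the well-diffusion screen and is expressed in mg mL−1. […] For C. albicans, 100 μL of negative cells went onto potato dextrose agar at 25 °C/72 h.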

BAX = assay: qRT-PCR gene expression in MCF7 cells: BAX; assay type: cell-based, human; conditions: compound at IC50, 48 h, relative to β-Actin, vs control
Method in brief: as §2

E. coli DNA gyrase [4] = molecular target: T1, E. coli DNA gyrase (Escherichia coli, UniProt P0AES6); assay: E. coli DNA gyrase ATPase assay; assay type: biochemical
MCF7 cells = assay: Neutral red uptake cytotoxicity assay, MCF7; assay type: cell-based, human; conditions: for IC50: Homo sapiens, MCF7, 48 h, read-out: IC50 (μM) MCF7; for (SI) MCF7, selectivity index: SI = IC50 MDCK cell/IC50 MCF7 cell
Method in brief: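 Neutral red uptake. Log-phase cells were grown in DMEM with 10% FBS at 37 °C, 5% CO2, at 10^4 cells/well. They were exposed 48 h to 12.5, 25, 50 and 100 μM test compound (DMSO final <0.2%), then given neutral red medium for 2 h and washed with DPBS. Dye was extracted with 1% acetic acid/50% ethanol and read at 450/630 nm. IC50 came from log concentration versus intensity, three runs averaged. SI = MDCK IC50 / MCF7 IC50.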

E. coli DNA gyrase [5] = molecular target: T1, E. coli DNA gyrase; assay: E. coli DNA gyrase supercoiling assay; assay type: biochemical
Method in brief: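 Commercial kit assay of E. coli DNA gyrase supercoiling. Relaxed plasmid DNA is the substrate, and relaxed and supercoiled forms are separated by agarose gel electrophoresis. Test compounds were dissolved in DMSO and added at different concentrations to derive IC50.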

E. coli topoisomerase IV [6] = molecular target: T2, E. coli topoisomerase IV (Escherichia coli, UniProt P20083); assay: E. coli topoisomerase IV ATPase assay; assay type: biochemical
BCL2 = assay: qRT-PCR gene expression in MCF7 cells: BCL2; assay type: cell-based, human; conditions: compound at IC50, 48 h, relative to β-Actin, vs control
Method in brief: as §2

C. albicans ATCC 10231 [7] = assay: Minimum inhibitory concentration, C. albicans; assay type: cell-based; conditions: Candida albicans, ATCC10231, read-out: MIC (mg mL^−1)
Method in brief: as §3

STAT3 [8] = assay: qRT-PCR gene expression in MCF7 cells: STAT3; assay type: cell-based, human; conditions: compound at IC50, 48 h, relative to β-Actin, vs control
Method in brief: as §2

STAT3 [9] = molecular target: STAT3 (Homo sapiens, UniProt P40763); assay: STAT3 tyrosine phosphorylation inhibition; assay type: biochemical; conditions: for IC50: STAT3 phosphorylation IC50 (μM) (mean ± SD), ELISA, eight dilutions 100-0.03 μM
IL6 = assay: qRT-PCR gene expression in MCF7 cells: IL6; assay type: cell-based, human; conditions: compound at IC50, 48 h, relative to β-Actin, vs control
Method in brief: as §2

JAK2 = assay: qRT-PCR gene expression in MCF7 cells: JAK2; assay type: cell-based, human; conditions: compound at IC50, 48 h, relative to β-Actin, vs control
Method in brief: as §2

Cyclin D1 = assay: qRT-PCR gene expression in MCF7 cells: Cyclin D1; assay type: cell-based, human; conditions: compound at IC50, 48 h, relative to β-Actin, vs control
Method in brief: as §2

E. coli topoisomerase IV [10] = molecular target: T2, E. coli topoisomerase IV; assay: E. coli topoisomerase IV cleavage assay; assay type: biochemical

Sequence of STAT3 (Homo sapiens, UniProt P40763) (P40763 whole entry): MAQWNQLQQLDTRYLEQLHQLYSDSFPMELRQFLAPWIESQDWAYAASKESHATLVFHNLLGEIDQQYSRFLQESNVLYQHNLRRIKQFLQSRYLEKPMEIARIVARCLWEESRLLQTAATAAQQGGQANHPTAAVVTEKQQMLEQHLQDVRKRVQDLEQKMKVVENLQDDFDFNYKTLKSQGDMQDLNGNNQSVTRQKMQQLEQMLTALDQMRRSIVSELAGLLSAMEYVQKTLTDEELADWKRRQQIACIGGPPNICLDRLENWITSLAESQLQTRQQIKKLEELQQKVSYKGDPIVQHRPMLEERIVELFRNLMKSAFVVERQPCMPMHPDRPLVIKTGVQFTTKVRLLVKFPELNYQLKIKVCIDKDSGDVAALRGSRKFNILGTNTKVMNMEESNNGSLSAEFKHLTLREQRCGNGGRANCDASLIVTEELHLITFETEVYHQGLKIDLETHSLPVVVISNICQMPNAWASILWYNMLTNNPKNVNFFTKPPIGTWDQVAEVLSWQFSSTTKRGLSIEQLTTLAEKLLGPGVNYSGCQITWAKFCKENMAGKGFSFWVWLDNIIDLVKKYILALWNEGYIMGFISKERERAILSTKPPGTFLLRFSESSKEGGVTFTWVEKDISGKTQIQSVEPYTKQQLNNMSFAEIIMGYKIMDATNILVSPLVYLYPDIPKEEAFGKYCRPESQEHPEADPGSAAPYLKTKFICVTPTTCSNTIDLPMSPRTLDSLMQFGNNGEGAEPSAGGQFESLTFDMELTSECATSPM
T2 sequence (P20083 whole entry): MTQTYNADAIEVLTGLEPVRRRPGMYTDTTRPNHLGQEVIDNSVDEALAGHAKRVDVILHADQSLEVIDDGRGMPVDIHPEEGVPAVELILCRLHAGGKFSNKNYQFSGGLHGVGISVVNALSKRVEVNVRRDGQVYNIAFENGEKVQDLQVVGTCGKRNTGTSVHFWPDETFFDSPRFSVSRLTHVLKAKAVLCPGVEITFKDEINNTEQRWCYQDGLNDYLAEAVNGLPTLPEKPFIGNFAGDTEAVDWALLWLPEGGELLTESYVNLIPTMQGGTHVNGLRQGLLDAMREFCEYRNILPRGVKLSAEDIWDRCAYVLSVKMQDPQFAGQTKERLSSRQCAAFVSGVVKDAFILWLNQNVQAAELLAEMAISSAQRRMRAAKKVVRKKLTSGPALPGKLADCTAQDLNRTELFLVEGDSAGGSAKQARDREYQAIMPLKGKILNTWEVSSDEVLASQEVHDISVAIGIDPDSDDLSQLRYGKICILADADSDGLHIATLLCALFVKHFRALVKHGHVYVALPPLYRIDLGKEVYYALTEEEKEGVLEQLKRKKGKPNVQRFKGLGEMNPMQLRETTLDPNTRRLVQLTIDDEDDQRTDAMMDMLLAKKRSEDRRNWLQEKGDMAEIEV
T2 sequence (P0AFI2 whole entry partner): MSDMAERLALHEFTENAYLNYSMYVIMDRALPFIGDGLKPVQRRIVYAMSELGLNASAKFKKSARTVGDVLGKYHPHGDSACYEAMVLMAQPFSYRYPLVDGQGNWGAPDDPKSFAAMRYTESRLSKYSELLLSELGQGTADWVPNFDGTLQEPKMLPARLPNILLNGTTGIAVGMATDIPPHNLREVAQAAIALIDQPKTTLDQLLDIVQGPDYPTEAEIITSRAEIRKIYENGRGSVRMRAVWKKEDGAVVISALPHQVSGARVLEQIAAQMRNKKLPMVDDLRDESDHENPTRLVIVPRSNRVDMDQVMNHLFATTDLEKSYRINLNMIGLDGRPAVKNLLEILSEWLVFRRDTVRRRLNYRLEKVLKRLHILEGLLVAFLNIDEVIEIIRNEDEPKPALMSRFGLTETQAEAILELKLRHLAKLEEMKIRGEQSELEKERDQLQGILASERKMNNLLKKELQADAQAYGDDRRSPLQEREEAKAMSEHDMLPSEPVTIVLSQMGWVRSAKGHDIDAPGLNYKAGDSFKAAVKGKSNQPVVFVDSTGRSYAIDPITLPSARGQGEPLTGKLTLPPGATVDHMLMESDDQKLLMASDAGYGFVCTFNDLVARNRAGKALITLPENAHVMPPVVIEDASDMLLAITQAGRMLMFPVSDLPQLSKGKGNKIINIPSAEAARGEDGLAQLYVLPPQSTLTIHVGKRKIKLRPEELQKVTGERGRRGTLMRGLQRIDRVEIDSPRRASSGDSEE

| Structure (SMILES) | Zone of inhibition, inhibition scale (C. albicans ATCC 10231 [1]) | Zone of inhibition (C. albicans ATCC 10231 [1]) [mm] | Zone of inhibition, inhibition scale (S. aureus ATCC 25923) | Zone of inhibition (S. aureus ATCC 25923) [mm] | Zone of inhibition, inhibition scale (A. flavus isolate) | Zone of inhibition (A. flavus isolate) [mm] | Zone of inhibition (E. coli O157 ATCC 700728 [2]) [mm] | c-MYC gene expression level (c-MYC) | IC50 (MCF7 cells) [µM] | (SI) MCF7, selectivity index (MCF7 cells) | BCL2 gene expression level (BCL2) | MIC (C. albicans ATCC 10231 [7]) [µg/mL] | STAT3 gene expression level (STAT3 [8]) | IL6 gene expression level (IL6) | JAK2 gene expression level (JAK2) | further results |
| --- | --- | --- | --- | --- | --- | --- | --- | --- | --- | --- | --- | --- | --- | --- | --- | --- |
| CC(=O)c1ccc2cc(S(=O)(=O)NCc3ccccc3)ccc2c1 [Compound 5h, 6-Acetyl-N-benzylnaphthalene-2-sulfonamide] | + (7–11 mm (+)) | 7 | ++ (12–14 mm (++)) | 14 | + (7–11 mm (+)) | 10 | 10 | – | – | – | – | – | – | – | – | – |
| CC(=O)c1ccc2cc(S(=O)(=O)Nc3ccc(F)cc3)ccc2c1 [Compound 5b, 6-Acetyl-N-(4-fluorophenyl)naphthalene-2-sulfonamide] | +++ (15–17 mm (+++)) | 15 | − (0–6 mm (−)) | 0 | − (0–6 mm (−)) | 0 | 15 | significant decrease | 40.1 | 2.33 | significant decrease | 10000 (≈ 29.1 mM) | significant decrease | significant decrease | significant decrease | MIC (E. coli O157 ATCC 700728 [3]): 10000 µg/mL (≈ 29.1 mM); BAX gene expression level (BAX): significant increase; IC50 (E. coli DNA gyrase [4]): 3.58 µM; IC50 (E. coli DNA gyrase [5]): 20.6 µM; IC50 (E. coli topoisomerase IV [6]): 3.49 µM; IC50 (STAT3 [9]): 3.59 ± 0.7 µM; Potency as STAT3 inhibitor relative to lead compound I (STAT3 [9]; higher potency than compound I): approximately 2 fold; Cyclin D1 gene expression level (Cyclin D1): significant decrease; IC50 (E. coli topoisomerase IV [10]): 15.4 µM; Potency relative to norfloxacin, topoisomerase IV cleavage assay (E. coli topoisomerase IV [10]; E. coli, more potent than norfloxacin): 1.5 fold |
| CCn1cc(C(=O)O)c(=O)c2cc(F)c(N3CCNCC3)cc21 [Nor, norfloxacin, reference compound] | – | – | – | – | – | – | – | – | – | – | – | – | – | – | – | IC50 (E. coli DNA gyrase [5]): 11.1 µM; IC50 (E. coli topoisomerase IV [10]): 25.8 µM |
| COc1ccc(NS(=O)(=O)c2ccc3cc(C(C)=O)ccc3c2)cc1 [Compound 5g, 6-Acetyl-N-(4-methoxyphenyl)naphthalene-2-sulfonamide] | + (7–11 mm (+)) | 10 | − (0–6 mm (−)) | 0 | − (0–6 mm (−)) | 0 | 12 | – | – | – | – | – | – | – | – | Zone of inhibition, inhibition scale (E. coli O157 ATCC 700728 [2]): ++ (12–14 mm (++)) |
| CC(=O)c1ccc2cc(S(=O)(=O)Nc3cccc(Cl)c3)ccc2c1 [Compound 5d, 6-Acetyl-N-(3-chlorophenyl)naphthalene-2-sulfonamide] | + (7–11 mm (+)) | 15 | − (0–6 mm (−)) | 0 | − (0–6 mm (−)) | 0 | 10 | – | – | – | – | 10000 (≈ 27.8 mM) | – | – | – | – |
| CC(=O)c1ccc2cc(S(=O)(=O)Nc3ccccc3Cl)ccc2c1 [Compound 5c, 6-Acetyl-N-(2-chlorophenyl)naphthalene-2-sulfonamide] | +++ (15–17 mm (+++)) | 16 | − (0–6 mm (−)) | 0 | − (0–6 mm (−)) | 0 | 12 | – | – | – | – | 20000 (≈ 55.6 mM) | – | – | – | Zone of inhibition, inhibition scale (E. coli O157 ATCC 700728 [2]): ++ (12–14 mm (++)) |
| COc1cccc2c1C(=O)c1c(O)c3c(c(O)c1C2=O)C[C@@](O)(C(=O)CO)C[C@@H]3O[C@H]1C[C@H](N)[C@H](O)[C@H](C)O1 [Doxorubicin, reference compound] | – | – | – | – | – | – | – | significantly decreasing | 22.8 | 3.07 | significantly decreasing | – | significantly decreasing | significantly decreasing | significantly decreasing | BAX gene expression level (BAX): significantly raised; Cyclin D1 gene expression level (Cyclin D1): significantly decreasing |
| CC(=O)c1ccc2cc(S(=O)(=O)Nc3ccccn3)ccc2c1 [Compound 5i, 6-Acetyl-N-(pyridin-2-yl)naphthalene-2-sulfonamide] | + (7–11 mm (+)) | 14 | − (0–6 mm (−)) | 0 | − (0–6 mm (−)) | 0 | 11 | significant decrease | 41.6 | 2.13 | significant decrease | 40000 (≈ 123 mM) | significant decrease | significant decrease | significant decrease | BAX gene expression level (BAX): significant increase; IC50 (STAT3 [9]): 8.58 ± 0.9 µM; Cyclin D1 gene expression level (Cyclin D1): significant decrease |
| CC(=O)c1ccc2cc(S(=O)(=O)Nc3ccccc3C)ccc2c1 [Compound 5f, 6-Acetyl-N-(o-tolyl)naphthalene-2-sulfonamide] | + (7–11 mm (+)) | 12 | − (0–6 mm (−)) | 0 | − (0–6 mm (−)) | 0 | 11 | – | – | – | – | – | – | – | – | – |
| CC(=O)c1ccc2cc(S(=O)(=O)Nc3cccnc3)ccc2c1 [Compound 5j, 6-Acetyl-N-(pyridin-3-yl)naphthalene-2-sulfonamide] | +++ (15–17 mm (+++)) | 16 | − (0–6 mm (−)) | 0 | + (7–11 mm (+)) | 7 | 16 | – | – | – | – | 10000 (≈ 30.6 mM) | – | – | – | MIC (E. coli O157 ATCC 700728 [3]): 20000 µg/mL (≈ 61.3 mM) |
| CC(=O)c1ccc2cc(S(=O)(=O)Nc3ccccc3)ccc2c1 [Compound 5a, 6-Acetyl-N-phenylnaphthalene-2-sulfonamide] | ++ (12–14 mm (++)) | 12 | − (0–6 mm (−)) | 0 | − (0–6 mm (−)) | 0 | – | significantly decreased | 42.1 | 2.15 | significantly decreased | – | significantly decreased | significantly decreased | significantly decreased | IC50 (STAT3 [9]): 7.87 ± 0.74 µM |
